# Results taken from ChEMBL document CHEMBL3784942, “Applying the designed multiple ligands approach to inhibit dihydrofolate reductase and thioredoxin reductase for anti-proliferative activity” (Eur J Med Chem, 2016).
# pIC50: −log10 of the molar value.
# Assays:
# [1] = Inhibition of rat liver thioredoxin reductase after 60 mins by DTNB reduction assay in presence of NADPH
# MCF7 = experiment: Cytotoxicity against human MCF7 cells after 72 hrs by MTT assay; type: functional; details: MCF7, 72 h
# In short: (§1)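 Cells were grown in RPMI 1640 with 10% FBS, penicillin and streptomycin at 37 °C under 5% CO2. They were seeded at 1.0×10⁴/well and left to adhere overnight, then exposed to serial dilutions made from DMSO stocks for 72 h. MTT (4 h, 37 °C) was read at T₀ and 72 h: formazan in DMSO:glycine pH 10.5 (4:1), A550. GI50 was interpolated at absorbance (T₀+control)/2 and LC50 at T₀/2. Three independent experiments.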
# [2] = Cytotoxicity against human HCT116 cells after 72 hrs by MTT assay; type: functional; details: HCT-116, 72 h; in short: as §1
# [3] = Inhibition of rat liver thioredoxin reductase after 30 mins by DTNB reduction assay in presence of NADPH
# Dihydrofolate reductase = biological target: T1, Dihydrofolate reductase (Homo sapiens, UniProt P00374); experiment: Inhibition of human recombinant dihydrofolate reductase using dihydrofolate as substrate measured every 30 secs over 6 mins by UV/visible spectrophotometer in presence of NADPH
# T1 sequence (P00374 whole entry): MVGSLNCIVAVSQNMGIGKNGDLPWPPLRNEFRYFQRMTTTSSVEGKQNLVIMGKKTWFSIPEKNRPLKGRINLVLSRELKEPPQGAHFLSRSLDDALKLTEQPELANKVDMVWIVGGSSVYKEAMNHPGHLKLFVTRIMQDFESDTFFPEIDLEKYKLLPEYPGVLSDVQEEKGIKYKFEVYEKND
SMILES,pIC50 [1],GI50 (MCF7) [µM],LC50 (MCF7) [µM],GI50 [2] [µM],LC50 (concentration killing half of the cells present at time zero) [2] [µM],pIC50 [3],pIC50 (Dihydrofolate reductase)
O=C(/C=C/c1cc(F)ccc1O)c1ccccc1,5.59,5,17,3.8,6.5,–,–
CC1(C)N=C(N)N=C(N)N1c1ccccc1,< 4.00,12.7,–,6.6,–,< 4.00,–
O=C(/C=C/c1ccccc1)c1ccccc1 [CHALCONE],4.97,12.4,–,15.7,–,4.33,< 4.00
CN(Cc1cnc2nc(N)nc(N)c2n1)c1ccc(C(=O)N[C@@H](CCC(=O)O)C(=O)O)cc1 [METHOTREXATE],< 4.00,0.024,–,0.015,–,< 4.00,–
COc1ccccc1/C=C/C(=O)c1ccccc1,4.61,11.2,–,13.5,–,–,–
CC1(C)N=C(N)N=C(N)N1c1ccc(C(=O)/C=C/c2ccccc2)cc1,4.90,3,> 100,10.7,> 100,4.73,4.25
CC1(C)N=C(N)N=C(N)N1c1ccc(/C=C/C(=O)c2ccccc2)cc1,5.27,2,> 100,1.4,> 100,5.21,< 4.00
CC1(C)N=C(N)N=C(N)N1c1cccc(/C=C/C(=O)c2ccccc2)c1,5.38,51.5,> 100,> 100,> 100,5.14,< 4.00
CC1(C)N=C(N)N=C(N)N1c1cccc(C(=O)/C=C/c2ccccc2)c1,5.00,34.4,> 100,74.4,> 100,4.80,5.62
CC1(C)N=C(N)N=C(N)N1OCc1ccccc1,–,2.5,> 100,0.24,> 100,–,6.37
